Results reported in ChEMBL document CHEMBL3352584, “Novel DNA gyrase inhibiting spiropyrimidinetriones with a benzisoxazole scaffold: SAR and in vivo characterization” (J Med Chem, 2014).
Converted amounts (≈) assume the structure as drawn.

Tests used:
[1] = tested on: Staphylococcus aureus; assay: Inhibition of DNA synthesis in methicillin-sensitive Staphylococcus aureus by [3H]-thymidine incorporation assay; type: functional, organism-based
[2] = tested on: Staphylococcus aureus; assay: Inhibition of RNA synthesis in methicillin-sensitive Staphylococcus aureus by [3H]-uridine incorporation assay; type: functional, organism-based
[3] = Bioavailability in mouse at 3 mg/kg, iv or at 10 mg/kg, po by LC-MS/MS method; type: ADME, organism-based; details: in vivo
Summary of the method: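 Male mice (CD-1) or male Wistar Hannover rats, three per experiment, given a 15 min iv infusion at 3 mg/kg or oral dosing at 10 mg/kg. Vehicle was DMA:TEG:saline 40/40/20 for mice and meglumine/cyclodextrin for rats. Serial jugular blood was taken over 0–24 h, plasma analysed by LC-MS/MS, and a noncompartmental analysis used. Mean values are given.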

[4] = tested on: Rattus norvegicus; assay: Toxicity in Wistar Hannover rat at 1000 mg/kg, po administered as single dose; type: organism-based; set-up: dose 1000 mg/kg, route oral; details: in vivo
Summary of the method: (§1)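 Single-dose oral phase in groups of three male Wistar Hannover rats, at doses up to 1000 mg/kg. Vehicle was 0.2 M meglumine/20% hydroxypropyl-β-cyclodextrin.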

[5] = Toxicity in po dosed Wistar Hannover rat administered as single dose; type: organism-based; details: in vivo; summary of the method: as §1
[6] = Toxicity in po dosed Wistar Hannover rat administered administered once daily for 14 days; type: organism-based; details: in vivo
Summary of the method: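 Repeat-dose oral study in Wistar Hannover rats, three males and three females per group, dosed once daily for 14 days at 0, 250, 500 or 750 mg/kg/day and necropsied on day 15. Endpoints were clinical signs, body weight, food intake, temperature, hematology, plasma chemistry, toxicokinetics, and gross and microscopic pathology.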

[7] = tested on: Staphylococcus aureus; assay: Antimicrobial activity against methicillin-sensitive Staphylococcus aureus ARC516 infected in immunocompetant mouse administered as single ip dose starting 2 hrs after infection; type: functional, organism-based
[8] = tested on: Staphylococcus aureus; assay: Antimicrobial activity against methicillin-sensitive Staphylococcus aureus ARC516 infected in immunocompetant mouse assessed as reduction in CFU at free AUC of 13 ug.hr/mL compound administered as single ip dose starting 2 hrs after infection relative to untreated control; type: functional
Summary of the method: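 CD-1 mouse thighs were infected with mid-log S. aureus ARC516 at a target inoculum of 5 × 10⁵ CFU. Groups of five received IP compound in DMA:TEG:saline 40/40/20%, starting 2 h post-infection; a vehicle group served as control. Mice were killed 24 h after treatment start, and thigh homogenates were plated on tryptic soy agar (37 °C, overnight) for CFU/g. Free exposure was corrected for mouse plasma protein binding.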

[9] = Cmax in Wistar Hannover rat at 500 mg/kg, po dosed once daily for 14 days measured on day 14; type: ADME, organism-based; set-up: dose 500 mg/kg, route oral; details: in vivo
Summary of the method: (§2)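 Wistar Hannover rats, 2 males and 2 females per dose, dosed orally once daily for 14 days at 250, 500 or 750 mg/kg/day. Vehicle was 0.2 M meglumine/20% hydroxypropyl-β-cyclodextrin. Blood was sampled on day 14 and exposure measured in blood. Animals were killed after sampling without necropsy.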

[10] = AUC in Wistar Hannover rat at 250 mg/kg, po dosed once daily for 14 days measured on day 14; type: ADME, organism-based; set-up: dose 250 mg/kg, route oral; details: plasma; summary of the method: as §2
[11] = AUC in Wistar Hannover rat at 500 mg/kg, po dosed once daily for 14 days measured on day 14; type: ADME, organism-based; set-up: dose 500 mg/kg, route oral; details: plasma; summary of the method: as §2
[12] = target: DNA topoisomerase 2-alpha (Homo sapiens, UniProt P11388); assay: Inhibition of human topoisomerase 2alpha
[13] = Solubility of the compound; type: physicochemical
[14] = tested on: Streptococcus pyogenes; assay: Antimicrobial activity against Streptococcus pyogenes by broth microdilution method; type: functional
Summary of the method: (§3)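 Broth microdilution following CLSI guidelines. Values under 12.5 μM are averages of three or more replicates.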

[15] = tested on: Haemophilus influenzae; assay: Antimicrobial activity against Haemophilus influenzae by broth microdilution method; type: functional; summary of the method: as §3
[16] = tested on: Staphylococcus aureus; assay: Antimicrobial activity against Staphylococcus aureus 2792 harboring wild-type GyrA and GyrB R144A mutant by broth microdilution method; type: functional

Chain of DNA topoisomerase 2-alpha (P11388 whole entry): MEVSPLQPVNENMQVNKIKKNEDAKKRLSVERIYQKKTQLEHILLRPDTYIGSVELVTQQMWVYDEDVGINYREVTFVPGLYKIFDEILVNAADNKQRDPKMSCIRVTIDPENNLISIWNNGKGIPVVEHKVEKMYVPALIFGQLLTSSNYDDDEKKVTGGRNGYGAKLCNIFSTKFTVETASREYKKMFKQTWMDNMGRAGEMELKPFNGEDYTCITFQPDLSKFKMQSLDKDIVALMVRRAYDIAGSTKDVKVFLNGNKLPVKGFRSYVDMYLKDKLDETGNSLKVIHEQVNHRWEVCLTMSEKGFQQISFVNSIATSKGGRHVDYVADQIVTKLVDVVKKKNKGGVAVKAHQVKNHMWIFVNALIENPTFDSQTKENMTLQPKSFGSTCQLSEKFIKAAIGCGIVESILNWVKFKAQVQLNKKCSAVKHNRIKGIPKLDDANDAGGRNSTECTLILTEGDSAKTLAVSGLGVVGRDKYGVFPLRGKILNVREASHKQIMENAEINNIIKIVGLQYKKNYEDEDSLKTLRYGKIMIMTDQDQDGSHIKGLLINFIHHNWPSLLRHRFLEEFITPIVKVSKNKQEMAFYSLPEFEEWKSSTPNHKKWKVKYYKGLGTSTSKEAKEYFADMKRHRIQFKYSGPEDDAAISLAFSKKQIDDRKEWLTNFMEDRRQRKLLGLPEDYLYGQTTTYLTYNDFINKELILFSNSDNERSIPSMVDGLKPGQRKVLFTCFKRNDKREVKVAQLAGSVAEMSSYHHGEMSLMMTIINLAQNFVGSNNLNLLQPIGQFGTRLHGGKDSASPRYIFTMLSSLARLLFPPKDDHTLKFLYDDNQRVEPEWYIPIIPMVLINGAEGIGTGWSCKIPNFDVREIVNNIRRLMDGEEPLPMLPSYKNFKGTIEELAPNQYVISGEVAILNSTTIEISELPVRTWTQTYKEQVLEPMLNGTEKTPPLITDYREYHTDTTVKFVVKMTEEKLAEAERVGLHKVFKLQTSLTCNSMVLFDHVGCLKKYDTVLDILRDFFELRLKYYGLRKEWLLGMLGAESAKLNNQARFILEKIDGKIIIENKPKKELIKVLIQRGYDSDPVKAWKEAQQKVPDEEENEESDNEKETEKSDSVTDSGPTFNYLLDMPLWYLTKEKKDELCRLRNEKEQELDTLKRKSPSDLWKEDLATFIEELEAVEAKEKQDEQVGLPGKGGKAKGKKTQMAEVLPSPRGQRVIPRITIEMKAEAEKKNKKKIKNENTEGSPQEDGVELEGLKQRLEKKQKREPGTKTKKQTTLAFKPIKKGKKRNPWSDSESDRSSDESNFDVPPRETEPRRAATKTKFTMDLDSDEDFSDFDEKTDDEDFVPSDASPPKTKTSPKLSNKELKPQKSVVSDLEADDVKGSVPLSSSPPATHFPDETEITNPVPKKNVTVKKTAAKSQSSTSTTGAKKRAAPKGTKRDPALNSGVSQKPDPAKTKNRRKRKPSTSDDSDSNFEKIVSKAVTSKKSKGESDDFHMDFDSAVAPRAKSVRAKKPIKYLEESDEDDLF

Cc1noc2c(F)c3c(cc12)CC1(C(=O)NC(=O)NC1=O)[C@H]1[C@H](C)O[C@H](C)CN31
IC50 [1]: 0.06 µg/mL (≈ 0.149 µM) | IC50 [2]: 5 µg/mL (≈ 12.4 µM) | bioavailability [3]: 58% | Activity [4]: Toxic | MTD [5]: ≤ 750 mg/kg | NOAEL at 336 h [6]: 500 mg/kg | Activity [7]: Dose-dependent effect | fold change (FC) [8]: 3 | Cmax [9]: 440 µM | AUC at 336 h [10]: 2300 µM·h | AUC at 336 h [11]: 4400 µM·h | IC50 [12]: 50 µM | solubility [13]: > 1000 µM | MIC [14]: 6.2 µM (≈ 2.49 µg/mL) | MIC [15]: 1 µM (≈ 0.402 µg/mL) | MIC [16]: 0.5 µg/mL (≈ 1.24 µM)
